In article PMC2940062 (Cancer, 2010):
Where two headings read alike, the source gives them in different places.

What was measured:
[1] = Docetaxel pharmacokinetics in plasma, day 1 of cycle 1; assay type: in vivo; details: human, intravenous
Summary of the method: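 Patients with advanced NSCLC got a 60-min i.v. docetaxel infusion on day 1, alongside oral everolimus (5 or 7.5 mg daily) and dexamethasone premedication (8 mg twice daily for 3 days, starting the day before). Peripheral venous blood was drawn into sodium heparin on cycle 1 day 1, centrifuged (4 °C, 3000 × g, 10 min), and plasma stored at −80 °C. Validated LC-MS/MS quantitation was used, with noncompartmental t1/2.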

[2] = single-agent docetaxel, second line NSCLC; cited from earlier work
[3] = Everolimus pharmacokinetics in blood, cycle 1; assay type: in vivo, human; details: for AUC(0-t) / Cmax: human, whole blood, oral
Summary of the method: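 NSCLC patients; oral mTOR inhibitor daily on days 1–19 of 3-week cycles, with a 60-min i.v. co-drug infusion on day 1 and dexamethasone premedication. Cycle 1, days 1, 8 and 15: 2 mL venous blood into K-EDTA at 30 min pre-dose and 1, 2, 5, 8 and 24 h post-dose, frozen at −20 °C within 60 min.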

[4] = test system: recurrent or refractory NSCLC; details: everolimus monotherapy; cited from earlier work
[5] = single agent; cited from earlier work

What does the source list for CC(=O)O[C@@]12CO[C@@H]1C[C@H](O)[C@@]1(C)C(=O)[C@H](O)C3=C(C)[C@@H](OC(=O)[C@H](O)[C@@H](NC(=O)OC(C)(C)C)c4ccccc4)C[C@@](O)([C@@H](OC(=O)c4ccccc4)[C@H]21)C3(C)C [Docetaxel, docetaxel]?
half-life [1]: 564 ± 204 min; half-life ([1]; 60 mg/m2): 1010 min; AUC(0-inf) ([1]; 60 mg/m2, AUC0-∞, Day 1, everolimus 5 mg/day, docetaxel 60 mg/m^2, n=1): 2.08 µM·h; Cmax ([1]; 60 mg/m2, Cmax, Day 1, everolimus 5 mg/day, docetaxel 60 mg/m^2, n=1): 1010 nM; half-life ([1]; 75 mg/m2): 524 min; AUC(0-inf) ([1]; 75 mg/m2, AUC0-∞, Day 1, everolimus 5 mg/day, docetaxel 75 mg/m^2, n=3, mean (SD)): 6.95 µM·h; AUC(0-inf) ([1]; 75 mg/m2, AUC0-∞, Day 1, everolimus 7.5 mg/day, docetaxel 75 mg/m^2, n=1): 7.3 µM·h; Cmax ([1]; 75 mg/m2, Cmax, Day 1, everolimus 5 mg/day, docetaxel 75 mg/m^2, n=3, mean (SD)): 1610 nM; incidence of fever with neutropenia [2]: 2–12%; recommended phase II dose (RP2D) (docetaxel day 1 every 3 weeks, in combination with everolimus): 60 mg/m^2

For CO[C@H]1C[C@@H]2CC[C@@H](C)[C@@](O)(O2)C(=O)C(=O)N2CCCC[C@H]2C(=O)O[C@H]([C@H](C)C[C@@H]2CC[C@@H](OCCO)[C@H](OC)C2)CC(=O)[C@H](C)/C=C(\C)[C@@H](O)[C@@H](OC)C(=O)[C@H](C)C[C@H](C)/C=C/C=C/C=C/1C [Everolimus, everolimus], which “Everolimus exposure (mean AUC and Cmax) versus dose” value ([3]; 5 and 7.5 mg/day) is on record?
The value was “increased proportionally with dose”.

And the AUC(0-t) ([3]; 60 mg/m2, AUC0-24, Day 1, everolimus 5 mg/day, docetaxel 60 mg/m^2, n=3, mean (SD))?
The AUC(0-t) was 244 ng·h/mL.

And the AUC(0-t) ([3]; 60 mg/m2, AUC0-24, Day 8, everolimus 5 mg/day, docetaxel 60 mg/m^2, n=3, mean (SD))?
Its AUC(0-t) is 329 ng·h/mL.

And the AUC(0-t) ([3]; 60 mg/m2, AUC0-24, Day 15, everolimus 5 mg/day, docetaxel 60 mg/m^2, n=3, mean (SD))?
Its AUC(0-t) is 350 ng·h/mL.

And the Cmax ([3]; 60 mg/m2, Cmax, Day 1, everolimus 5 mg/day, docetaxel 60 mg/m^2, n=3, mean (SD))?
The Cmax was 37.7 ng/mL.

And the Cmax ([3]; 60 mg/m2, Cmax, Day 15, everolimus 5 mg/day, docetaxel 60 mg/m^2, n=3, mean (SD))?
The Cmax was 51 ng/mL.

And the AUC(0-t) ([3]; 75 mg/m2, AUC0-24, Day 1, everolimus 5 mg/day, docetaxel 75 mg/m^2, n=10, mean (SD))?
Its AUC(0-t) is 330 ng·h/mL.

What about the AUC(0-t) ([3]; 75 mg/m2, AUC0-24, Day 1, everolimus 7.5 mg/day, docetaxel 75 mg/m^2, n=4, mean (SD)) of the same compound?
Its AUC(0-t) is 379 ng·h/mL.

What about the AUC(0-t) ([3]; 75 mg/m2, AUC0-24, Day 8, everolimus 5 mg/day, docetaxel 75 mg/m^2, n=6, mean (SD)) of the same compound?
Its AUC(0-t) is 336 ng·h/mL.

And the AUC(0-t) ([3]; 75 mg/m2, AUC0-24, Day 15, everolimus 5 mg/day, docetaxel 75 mg/m^2, n=6, mean (SD))?
Its AUC(0-t) is 369 ng·h/mL.

And the AUC(0-t) ([3]; 75 mg/m2, AUC0-24, Day 15, everolimus 7.5 mg/day, docetaxel 75 mg/m^2, n=1)?
The AUC(0-t) was 772 ng·h/mL.

And the Cmax ([3]; 75 mg/m2, Cmax, Day 1, everolimus 5 mg/day, docetaxel 75 mg/m^2, n=10, mean (SD))?
Its Cmax is 22.4 ng/mL.

What about the Cmax ([3]; 75 mg/m2, Cmax, Day 8, everolimus 5 mg/day, docetaxel 75 mg/m^2, n=6, mean (SD)) of the same compound?
Its Cmax is 35.8 ng/mL.

What about the Cmax ([3]; 75 mg/m2, Cmax, Day 15, everolimus 5 mg/day, docetaxel 75 mg/m^2, n=6, mean (SD)) of the same compound?
The Cmax was 37.8 ng/mL.

And the Cmax ([3]; 75 mg/m2, Cmax, Day 15, everolimus 7.5 mg/day, docetaxel 75 mg/m^2, n=1)?
Its Cmax is 102 ng/mL.

And the response rate [4]?
Its response rate is 5%.

What about the “inter-patient variability in AUC” value [5] of the same compound?
The value was 33%.

What about the “recommended phase II dose (RP2D)” value (everolimus days 1-19 every 3 weeks, in combination with docetaxel) of the same compound?
The value was 5 mg PO daily.
